Activity calls are given as the source filed them. Cut-off read from the data, not from the text of the source, unless noted: active = inhibition above about 30%; inactive = the rest.
What was measured:
[1] = reducers of endogenous Her2 protein level, primary screen, SKBR3 breast tumor cells, AlphaScreen, ATP viability (AID 461;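 active = Her2 level under about 52% in both replicate screens, with viability over 70% of control, limit read from the data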;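 for Her2 level: lower value means less Her2 protein in the cells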;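 for viability: percent of carrier control wells set as 100% viability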); settings: 18-24 h, measured here: SKBR3 viability, ATP luminescence, at 10 µM
[2] = target: Receptor tyrosine-protein kinase erbB-2 (Homo sapiens) (UniProt P04626); experiment: as above; settings: 18-24 h, at 10 µM, stronger effect = lower value
[3] = SK-BR-3 cell growth inhibitors, pilot screen, 24 h, human (AID 572;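 active = viability at or below 10% of carrier control in both of two separate runs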;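 note: compound exposure lasted between 18 and 24 h rather than exactly 24 h; 100% = carrier-treated control wells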); settings: SK-BR-3 viability, CellTiter-Glo luminescence, at 10 µM, stronger effect = lower value
[4] = HUVEC growth inhibition – cell-based, human, primary screen (AID 575;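 active = viability at or below 30% in both replicate assays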;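 note: 100% = median of untreated cell wells with 0.1% DMSO on each plate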); settings: HUVEC proliferation, CellTiter-Glo luminescence, 72 h; at 10 µM; stronger effect = lower value
In short: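 Test system – primary HUVEC, no more than 12 passages · Dosing – one dose, 10 µM final, 0.1% DMSO · Times – 72 h treatment at 37 °C · Measured by – ATP-based CellTiter-Glo luminescent read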

[5] = growth inhibitors of H69AR lung tumor, primary screen, human, duplicate replicates (AID 580;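 active = viability at or under a set limit in both replicates, limit being median viability minus 3 SD, cut at about 48% in these data, passing the limit was not always enough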;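 note: 100% = mean luminescence of untreated wells and 0% = no signal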); settings: H69AR lung tumor cells viability, ATP luminescence, 72 h; at 10 µM; stronger effect = lower value
[6] = reversal of MRP1-mediated doxorubicin resistance, pilot screen, H69AR cells, doxorubicin co-treatment (AID 601;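 active = viability loss from added drug above about 55%, and viability with drug at most 40%, in both replicates, limit read from the data, passing the limit was not always enough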); settings: CellTiter-Glo, 72 h, at 10 µM; for differential viability (reversal): stronger effect = higher value
[7] = 384-well plate pilot, post-Golgi transport modulator project, inhibition of yeast transport mutant growth (AID 636; in the data active = inhibition above about 31%); settings: absorbance 615 nm, about 18 h, stronger effect = higher value
[8] = growth suppression of yeast trafficking mutant, preliminary HTS, modulators of trafficking downstream of Golgi apparatus project, 1536-format plate, OD 615 nm (AID 637); settings: yeast transport mutant growth, absorbance 615 nm, 18 h; stronger effect = higher value
[9] = H69AR cells + 2 uM doxorubicin, measured here: viability with 2 uM doxorubicin, stronger effect = lower value
[10] = H69AR cells, compound alone cytotoxicity

Chain of Receptor tyrosine-protein kinase erbB-2 (Homo sapiens) (P04626 whole entry, looked up): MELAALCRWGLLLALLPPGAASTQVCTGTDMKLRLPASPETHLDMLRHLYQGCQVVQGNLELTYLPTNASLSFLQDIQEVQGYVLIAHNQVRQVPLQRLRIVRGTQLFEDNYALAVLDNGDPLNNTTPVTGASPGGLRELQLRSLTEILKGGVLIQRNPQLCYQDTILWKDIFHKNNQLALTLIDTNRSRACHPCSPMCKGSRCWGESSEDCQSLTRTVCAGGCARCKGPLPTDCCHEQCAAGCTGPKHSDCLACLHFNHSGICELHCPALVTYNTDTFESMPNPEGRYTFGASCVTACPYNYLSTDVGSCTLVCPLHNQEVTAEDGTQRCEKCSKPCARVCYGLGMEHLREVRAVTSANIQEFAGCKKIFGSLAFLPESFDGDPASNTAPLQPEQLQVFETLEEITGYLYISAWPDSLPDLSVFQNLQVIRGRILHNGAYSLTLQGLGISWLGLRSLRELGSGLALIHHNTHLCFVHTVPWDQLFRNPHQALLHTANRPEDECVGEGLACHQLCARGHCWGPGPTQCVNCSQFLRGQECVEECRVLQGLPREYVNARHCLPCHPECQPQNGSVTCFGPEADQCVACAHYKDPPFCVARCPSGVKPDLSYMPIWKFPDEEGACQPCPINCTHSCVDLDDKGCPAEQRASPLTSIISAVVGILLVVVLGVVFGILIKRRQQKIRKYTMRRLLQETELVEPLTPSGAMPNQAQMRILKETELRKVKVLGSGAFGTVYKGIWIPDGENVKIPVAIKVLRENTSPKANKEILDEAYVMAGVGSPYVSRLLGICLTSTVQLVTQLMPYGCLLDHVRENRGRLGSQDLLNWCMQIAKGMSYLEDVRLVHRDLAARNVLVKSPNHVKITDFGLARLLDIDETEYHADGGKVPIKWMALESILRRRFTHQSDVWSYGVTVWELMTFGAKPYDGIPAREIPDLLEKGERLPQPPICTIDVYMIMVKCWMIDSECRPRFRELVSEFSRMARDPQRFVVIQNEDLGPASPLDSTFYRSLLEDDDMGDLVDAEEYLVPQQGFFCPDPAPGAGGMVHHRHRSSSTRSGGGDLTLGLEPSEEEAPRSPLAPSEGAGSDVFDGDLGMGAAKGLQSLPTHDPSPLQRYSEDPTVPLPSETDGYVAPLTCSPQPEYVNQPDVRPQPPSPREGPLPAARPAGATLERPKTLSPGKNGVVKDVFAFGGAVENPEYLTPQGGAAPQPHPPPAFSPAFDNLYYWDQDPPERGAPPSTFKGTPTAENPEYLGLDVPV

SMILES | viability [1] [%] | Her2 level [2] | viability [3] | viability [4] | viability [5] | differential viability (reversal) ([6]; H69AR cells + 2 uM doxorubicin) | viability [6, 9] [%] | viability [6, 10] [%] | inhibition [7] | inhibition [8]
O=C(NCCCCNC(=O)c1cccnc1)c1cccnc1 | 95 | 83% (inactive) | 95% (inactive) | 94.5% (inactive) | 105% (inactive) | 3.5% (inactive) | 102 | 105 | -0.52% (inactive) | 34.9% (active)
CCOC(=O)c1sc2nc(C)cc(C)c2c1N | 105 | 95% (inactive) | 105% (inactive) | 110% (inactive) | 98.4% (inactive) | 15.6% (inactive) | 82.8 | 98.4 | -5.07% (inactive) | 4.52% (inactive)
CCOC(=O)C(C)n1cnc2c(nnn2Cc2ccc(C)cc2)c1=O (stereo not given) | 116 | 95.5% (inactive) | 116% (inactive) | 104% (inactive) | 91.9% (inactive) | 3.18% (inactive) | 88.7 | 91.9 | -9.73% (inactive) | 1.9% (inactive)
CCN(CC)S(=O)(=O)c1ccc(NC(=O)CN(c2cccc(F)c2)S(C)(=O)=O)cc1 | 96 | 84.5% (inactive) | 96% (inactive) | 88.7% (inactive) | 92.5% (inactive) | -3.88% (inactive) | 96.3 | 92.5 | -4.29% (inactive) | -0.33% (inactive)
Cc1ccc(C(=O)NC2CC3CCCC(C2)N3C(=O)NC2CCCCC2)cc1 (stereo not given) | 92 | 109% (inactive) | 92% (inactive) | 111% (inactive) | 98.5% (inactive) | 7.93% (inactive) | 90.6 | 98.5 | -5.73% (inactive) | -2.1% (inactive)
CCC(=O)N1Cc2ccccc2-c2ccccc2C1=O | 102 | 91% (inactive) | 102% (inactive) | 80.1% (inactive) | 90% (inactive) | 4.75% (inactive) | 85.2 | 90 | -5.06% (inactive) | 4.76% (inactive)
Clc1cc2c(c(Cn3cnc4ccccc43)c1)OCOC2 | 109 | 106% (inactive) | 109% (inactive) | 87.8% (inactive) | 98% (inactive) | 6.4% (inactive) | 91.6 | 98 | -3.33% (inactive) | -5.57% (inactive)
O=C1CCCc2c1cc(C(=O)NCc1ccco1)c(=O)n2-c1ccc(Cl)cc1 | 88 | 110% (inactive) | 88% (inactive) | 80.8% (inactive) | 93.5% (inactive) | 13% (inactive) | 80.5 | 93.5 | -4.8% (inactive) | -3.39% (inactive)
CCCn1c(NC(=O)C2COc3ccccc3O2)nc2ccccc21 (stereo not given) | 99.5 | 90% (inactive) | 99.5% (inactive) | 66.1% (inactive) | 67.8% (inactive) | -13.7% (inactive) | 81.6 | 67.8 | -3.47% (inactive) | 5.74% (inactive)
O=C(O)CCCC(=O)Nc1nc(-c2ccc(F)cc2)cs1 | 97.5 | 75.5% (inactive) | 97.5% (inactive) | 83.3% (inactive) | 96.5% (inactive) | 4.08% (inactive) | 92.4 | 96.5 | -3.95% (inactive) | -4.5% (inactive)
COc1cccc(-c2nnc3sc(-c4ccc(C)cc4)nn23)c1 | 103 | 81% (inactive) | 103% (inactive) | 57% (inactive) | 17.3% (active) | -61.5% (inactive) | 78.8 | 17.3 | -5.92% (inactive) | -4.03% (inactive)
CCOC(=O)Nc1c(C(=O)OC)[nH]c2cccc(OC)c12 | 76 | 112% (inactive) | 76% (inactive) | 106% (inactive) | 104% (inactive) | 13% (inactive) | 91 | 104 | 3.03% (inactive) | 9.52% (inactive)
CCOC(=O)CC1(CC(=O)OCC)NC(=O)c2c(C)sc(C(=O)OCC)c2N1 | 92 | 93% (inactive) | 92% (inactive) | 71.4% (inactive) | 101% (inactive) | 5.26% (inactive) | 95.3 | 101 | -1.05% (inactive) | 6.39% (inactive)
O=C(O)CN(c1ccccc1)C1SC(=O)NC1=O (stereo not given) | 85.5 | 87.5% (inactive) | 85.5% (inactive) | 98.5% (inactive) | 86.8% (inactive) | 3.04% (inactive) | 83.8 | 86.8 | -4.93% (inactive) | 2.79% (inactive)
O=C(CCc1nc2ccccc2s1)OCC(=O)N1CCN(C(=O)c2ccco2)CC1 | 117 | 93.5% (inactive) | 117% (inactive) | 91.1% (inactive) | 90.5% (inactive) | 3.61% (inactive) | 86.8 | 90.5 | -5.41% (inactive) | -0.48% (inactive)
Cn1c(=O)c2c(nc(Oc3ccc4c(c3)OCO4)n2Cc2ccc(F)cc2)n(C)c1=O | 79.5 | 74.5% (inactive) | 79.5% (inactive) | 72.1% (inactive) | 74.7% (inactive) | -8.34% (inactive) | 83 | 74.7 | -2.84% (inactive) | 3.49% (inactive)

SMILES | viability [1] [%] | Her2 level [2] | viability [3] | viability [4] | viability [5] | differential viability (reversal) ([6]; H69AR cells + 2 uM doxorubicin) | viability [6, 9] [%] | viability [6, 10] [%] | inhibition [7] | inhibition [8]
CCOC(=O)c1sc2ncn(/N=C/N(C)C)c(=O)c2c1C | 98 | 97.5% (inactive) | 98% (inactive) | 114% (inactive) | 100% (inactive) | 5.85% (inactive) | 94.1 | 100 | -6.13% (inactive) | 4.68% (inactive)
CCCc1nnc(SCC(=O)N2CCOCC2)n1Cc1ccco1 | 126 | 87.5% (inactive) | 126% (inactive) | 109% (inactive) | 96.9% (inactive) | 15.3% (inactive) | 81.6 | 96.9 | -4.67% (inactive) | -6.39% (inactive)
CN(C)S(=O)(=O)N1CCN(C(=O)N(c2ccccc2)c2ccccc2)CC1 | 81.5 | 154% (inactive) | 81.5% (inactive) | 99.4% (inactive) | 97.5% (inactive) | -4.56% (inactive) | 102 | 97.5 | 1.28% (inactive) | 12.7% (inactive)
COc1ccccc1S(=O)(=O)n1cc(Cc2ccccc2)c(N)n1 | 96.5 | 86% (inactive) | 96.5% (inactive) | 96.4% (inactive) | 104% (inactive) | 5.54% (inactive) | 98.5 | 104 | -2.37% (inactive) | -6.51% (inactive)
CCOc1cc(NC(=O)c2ccco2)c(OCC)cc1NC(=O)Cc1cccc(OC)c1 | 107 | 99.5% (inactive) | 107% (inactive) | 61.2% (inactive) | 86.7% (inactive) | -0.055% (inactive) | 86.7 | 86.7 | 0.68% (inactive) | -6.39% (inactive)
COc1ccccc1NC(=O)CSc1nnc(-c2ccncc2)n1CC1CCCO1 (stereo not given) | 97 | 91% (inactive) | 97% (inactive) | 103% (inactive) | 96.7% (inactive) | 6.53% (inactive) | 90.1 | 96.7 | -5.33% (inactive) | -3.81% (inactive)
CCN(CC)c1ccc(/C=N/n2nnnc2N)c(O)c1 | 119 | 80% (inactive) | 119% (inactive) | 57.6% (inactive) | 14.4% (active) | -42.7% (inactive) | 57.2 | 14.4 | 0.52% (inactive) | -1.15% (inactive)
Cc1nn(-c2ccccc2)c(C)c1C(=O)OCC(=O)c1c(N)n(CC(C)C)c(=O)n(C)c1=O | 104 | 74% (inactive) | 104% (inactive) | 64.3% (inactive) | 77.8% (inactive) | -24.7% (inactive) | 102 | 77.8 | -8.4% (inactive) | 4.75% (inactive)
COc1ccc(-n2c(COc3cccc(C)c3)nnc2SCC(=O)NCc2ccco2)cc1 | 126 | 91% (inactive) | 126% (inactive) | 84.4% (inactive) | 85.4% (inactive) | -10.3% (inactive) | 95.7 | 85.4 | -2.84% (inactive) | -1.43% (inactive)
COCCn1c(-c2ccc(OC)c(OC)c2)nc2ccccc21 | 93 | 108% (inactive) | 93% (inactive) | 105% (inactive) | 95.8% (inactive) | 4.81% (inactive) | 91 | 95.8 | -4.67% (inactive) | -5.81% (inactive)
CCN1C(=O)/C(=C2\C=Cc3ccccc3N2CC)OC1=S | 95.5 | 100% (inactive) | 95.5% (inactive) | 85.9% (inactive) | 72% (inactive) | 7.3% (inactive) | 64.7 | 72 | -4.23% (inactive) | 2.33% (inactive)
COc1ccc(CCNc2nc(N3CCOCC3)nc(N3CCOCC3)n2)cc1OC | 81 | 91% (inactive) | 81% (inactive) | 108% (inactive) | 96.7% (inactive) | 2.03% (inactive) | 94.6 | 96.7 | 0.4% (inactive) | -4.84% (inactive)
OCCn1c(-c2ccc3c(c2)OCO3)csc1=Nc1ccccc1 | 97 | 71.5% (inactive) | 97% (inactive) | 51.4% (inactive) | 88.7% (inactive) | -2.46% (inactive) | 91.2 | 88.7 | -4.4% (inactive) | 5.9% (inactive)
CC1N=C2c3ccccc3N=C(SCc3cc(=O)n4cc(Cl)ccc4n3)N2C1=O (stereo not given) | 78.5 | 92.5% (inactive) | 78.5% (inactive) | 79.4% (inactive) | 76.1% (inactive) | -9.46% (inactive) | 85.6 | 76.1 | -4.87% (inactive) | -0.48% (inactive)
Cc1ccc(CNC(=O)C2CCCN(S(=O)(=O)c3cccnc3)C2)cc1 (stereo not given) | 92.5 | 109% (inactive) | 92.5% (inactive) | 104% (inactive) | 99.6% (inactive) | 10.6% (inactive) | 89 | 99.6 | -0.26% (inactive) | -4.18% (inactive)
CC(C)(C)C(=O)N=C1SC2CS(=O)(=O)CC2N1c1ccc2c(c1)OCO2 (stereo not given) | 88 | 110% (inactive) | 88% (inactive) | 104% (inactive) | 106% (inactive) | 10.5% (inactive) | 95.7 | 106 | 0.79% (inactive) | -7.82% (inactive)
